Data set [1] deals with Cavia porcellus. Kind of data set: Positive inotropic activity in guinea pig atria assessed as increase in […] at 0.16 ml/min, iv. It counts as functional.
Data set [2] in a line: Inhibition of dog kidney Na+K+-ATPase assessed as hydrolysis of [32P]ATP. Set-up: species or system Canis lupus familiaris. Summed up:
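Dog kidney Na+,K+-ATPase, isolated and purified by the Jørgensen method. Enzyme activity was read as % hydrolysis of 32P-ATP with versus without test compound. IC50 was obtained by nonlinear least-squares curve fitting, as the mean of two or three experiments.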

Data set [3] can be described thus: Therapeutic index, ratio of lethal dose to ED80 for inotropic activity in guinea pig. As to conditions: in vivo. It is filed as organism-based, Cavia porcellus. The gist of the method:
(§1)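 Anesthetized guinea pigs with a jugular vein cannula and an intubated trachea for spontaneous respiration. After stabilization, drug was infused iv at 0.16 mL/min until death or for up to 90 min. Vehicle was DMSO diluted in physiological solution to 1% DMSO final. Read-out was +dP/dt_max. ED80 (dose raising +dP/dt_max by 80%) came from the dose–response, and the doses giving maximum inotropy and death were recorded, giving the lethal dose/ED80 ratio.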

The subject of data set [4] is Cavia porcellus. Kind of data set: Positive inotropic activity in iv dosed guinea pig atria assessed as concentration required to increase in […]. It counts as functional.
Data set [5] is filed under the species Cavia porcellus. Kind of data set: Positive inotropic activity in electrically driven guinea pig atria assessed as maximal concentration required to increase in […]. It is filed as functional.
Data set [6] concerns Cavia porcellus. Kind of data set: Toxicity in guinea pig assessed as death at 0.16 ml/min, iv up to 90 mins. As to conditions: in vivo, 1.5 h. It is filed as organism-based. The gist of the method:
as §1

SMILES strings stand for the structures.

As for `C[C@]12CC/C(=N\OCCN)C[C@@H]1[C@@H](CCO)C[C@@H]1[C@@H]2CC[C@]2(C)C(=O)CC[C@@H]12.Cl`, the Emax in the data set on Cavia porcellus [1] came out at 238%. The IC50 in data set [2] is 320 nM. Besides, in data set [3], the selectivity ratio was 23. The ED80 with Cavia porcellus [4] was found to be 2.5 µM/g. Also, the Activity in the data set listed under Cavia porcellus [5] was found to be 17 µM/g.

On to `C[C@]12CC/C(=N\OCCN)C[C@@H]1[C@@H](O[N+](=O)[O-])C[C@@H]1[C@@H]2CC[C@]2(C)C(=O)CC[C@@H]12.O=C(O)/C=C/C(=O)O`, for which the Emax in the data set with Cavia porcellus [1] is 172%. In addition, the IC50 in data set [2] turned out to be 330 nM. Further, in data set [3], the selectivity ratio was determined as 8. For the same molecule, the ED80 in the data set with Cavia porcellus [4] is 3.6 µM/g. In addition, the Activity in the data set listed under Cavia porcellus [5] was found to be 9.8 µM/g.

As for `C[C@]12CC/C(=N\O[C@@H]3CCNC3)C[C@@H]1/C(=N/O)C[C@@H]1[C@@H]2CC[C@]2(C)C(=O)CC[C@@H]12.Cl`, in the data set on Cavia porcellus [1], the Emax was 144%. Moreover, the IC50 in data set [2] was determined as 16 nM. Moreover, the Activity result was “Non-toxic” with Cavia porcellus [6] and 4.3 µM/g in the data set filed under Cavia porcellus [5]. Besides, the ED80 in the data set on Cavia porcellus [4] worked out at 1.5 µM/g.

`C[C@]12CC/C(=N\O[C@@H]3CCNC3)C[C@@H]1[C@@H](CCO)C[C@@H]1[C@@H]2CC[C@]2(C)C(=O)CC[C@@H]12.Cl`: the Emax with Cavia porcellus [1] came to 183%. Moreover, the IC50 in data set [2] was found to be 58 nM. Further, the Activity entry was “Non-toxic” in the data set on Cavia porcellus [6] and 5.1 µM/g in the data set filed under Cavia porcellus [5]. Also, in the data set with Cavia porcellus [4], the ED80 came to 1.9 µM/g.

`C[C@]12CC/C(=N\O[C@@H]3CCNC3)C[C@@H]1[C@@H](C(N)=O)C[C@@H]1[C@@H]2CC[C@]2(C)C(=O)CC[C@@H]12.Cl`: in the data set with Cavia porcellus [1], the Emax worked out at 109%. Also, the IC50 in data set [2] was 140 nM. The Activity entry is “Non-toxic” with Cavia porcellus [6] and 8.8 µM/g in the data set listed under Cavia porcellus [5]. Moreover, the ED80 in the data set with Cavia porcellus [4] was found to be 2.2 µM/g.

Consider `CNCCCO/N=C1\CC[C@@]2(C)[C@H](C1)[C@@H](CO)C[C@@H]1[C@@H]2CC[C@]2(C)C(=O)CC[C@@H]12.Cl`, for which, in the data set with Cavia porcellus [1], the maximal response (Emax) was 263%. Moreover, the IC50 in data set [2] was determined as 690 nM. In addition, in data set [3], the selectivity ratio came to 28. Also, in the data set with Cavia porcellus [4], the ED80 is 1.5 µM/g. Further, the Activity in the data set listed under Cavia porcellus [5] stood at 9 µM/g.

As for `CNCCCO/N=C1\CC[C@@]2(C)[C@H](C1)[C@@H](C)C[C@@H]1[C@@H]2CC[C@]2(C)C(=O)CC[C@@H]12.Cl`, in the data set with Cavia porcellus [1], the maximum response (Emax) came to 213%. For the same molecule, the 50% inhibitory concentration (IC50) in data set [2] is 910 nM. Further, the results for the Activity result with Cavia porcellus [6] and in the data set listed under Cavia porcellus [5] were “Non-toxic” and 18 µM/g, respectively. Besides, the ED80 in the data set on Cavia porcellus [4] worked out at 8.1 µM/g.

`CO[C@H]1C[C@@H]2[C@H](CC[C@]3(C)C(=O)CC[C@@H]23)[C@@]2(C)CC/C(=N\OCCN)C[C@H]12.Cl`: in the data set with Cavia porcellus [1], the maximum response (Emax) is 167%. Moreover, the IC50 in data set [2] came to 710 nM. In data set [3], the selectivity ratio was found to be 9. Also, in the data set on Cavia porcellus [4], the ED80 came to 4.3 µM/g. The Activity in the data set listed under Cavia porcellus [5] amounted to 18 µM/g.

Take `CNCCCO/N=C1\CC[C@@]2(C)[C@H](C1)[C@@H](NC=O)C[C@@H]1[C@@H]2CC[C@]2(C)C(=O)CC[C@@H]12.Cl`: in the data set on Cavia porcellus [1], the Emax stood at 177%. Also, the IC50 in data set [2] was 1100 nM. For the same molecule, the selectivity ratio in data set [3] turned out to be 47. For the same molecule, in the data set with Cavia porcellus [4], the ED80 was found to be 0.93 µM/g. In addition, the Activity in the data set filed under Cavia porcellus [5] amounted to 2.8 µM/g.

`COC(=O)[C@H]1C[C@@H]2[C@H](CC[C@]3(C)C(=O)CC[C@@H]23)[C@@]2(C)CC/C(=N\O[C@@H]3CCNC3)C[C@H]12.Cl`: the Emax in the data set on Cavia porcellus [1] stood at 164%. Besides, the half-inhibitory concentration (IC50) in data set [2] was found to be 160 nM. The Activity entry in the data set on Cavia porcellus [6] is “Non-toxic”; in the data set filed under Cavia porcellus [5], 23 µM/g. Moreover, in the data set on Cavia porcellus [4], the ED80 came to 11 µM/g.

As to `C[C@]12CC/C(=N\OCCN)C[C@@H]1/C(=N/O)C[C@@H]1[C@@H]2CC[C@]2(C)C(=O)CC[C@@H]12.Cl`, the maximum response (Emax) in the data set with Cavia porcellus [1] came to 180%. Further, in data set [2], the IC50 came out at 24 nM. In data set [3], the selectivity ratio was 11. Further, the ED80 with Cavia porcellus [4] was 0.84 µM/g. The Activity in the data set listed under Cavia porcellus [5] is 4.3 µM/g.

`COC[C@H]1C[C@@H]2[C@H](CC[C@]3(C)C(=O)CC[C@@H]23)[C@@]2(C)CC/C(=N\O[C@@H]3CCNC3)C[C@H]12.O=C(O)/C=C/C(=O)O`: in the data set with Cavia porcellus [1], the Emax came out at 201%. For the same molecule, the IC50 in data set [2] turned out to be 320 nM. The Activity result in the data set with Cavia porcellus [6] was “Non-toxic”; in the data set listed under Cavia porcellus [5], 12 µM/g. Moreover, the ED80 with Cavia porcellus [4] is 6.8 µM/g.

With `CNCCCO/N=C1\CC[C@@]2(C)[C@H](C1)/C(=N/O)C[C@@H]1[C@@H]2CC[C@]2(C)C(=O)CC[C@@H]12.Cl`, in the data set on Cavia porcellus [1], the Emax turned out to be 158%. For the same molecule, the IC50 in data set [2] was 200 nM. Moreover, the Activity entry is “Non-toxic” with Cavia porcellus [6] and 15 µM/g in the data set filed under Cavia porcellus [5]. Moreover, in the data set with Cavia porcellus [4], the ED80 turned out to be 7.1 µM/g.

For the molecule `C[C@]12CC/C(=N\OCCN)C[C@@H]1[C@@H](NC=O)C[C@@H]1[C@@H]2CC[C@]2(C)C(=O)CC[C@@H]12.O=C(O)/C=C/C(=O)O`, the maximal response (Emax) with Cavia porcellus [1] worked out at 174%. Also, the half-inhibitory concentration (IC50) in data set [2] came to 160 nM. Moreover, the selectivity ratio in data set [3] is 33. In addition, the ED80 in the data set on Cavia porcellus [4] came to 2 µM/g. Also, the Activity in the data set listed under Cavia porcellus [5] amounted to 27 µM/g.

Consider `C[C@]12CC/C(=N\O[C@@H]3CCNC3)C[C@@H]1[C@@H](NC=O)C[C@@H]1[C@@H]2CC[C@]2(C)C(=O)CC[C@@H]12.Cl`, for which the Emax in the data set on Cavia porcellus [1] amounted to 142%. Also, the IC50 in data set [2] is 41 nM. Moreover, the selectivity ratio in data set [3] worked out at 11. Besides, the ED80 in the data set with Cavia porcellus [4] amounted to 1.6 µM/g. Also, in the data set listed under Cavia porcellus [5], the Activity was 6 µM/g.

`C[C@H]1O[C@@H](O[C@H]2[C@@H](O)C[C@H](O[C@H]3[C@@H](O)C[C@H](O[C@H]4CC[C@@]5(C)[C@H](CC[C@@H]6[C@@H]5C[C@@H](O)[C@]5(C)[C@@H](C7=CC(=O)OC7)CC[C@]65O)C4)O[C@@H]3C)O[C@@H]2C)C[C@H](O)[C@@H]1O` [DIGOXIN]: in data set [2], the IC50 amounted to 310 nM. The selectivity ratio in data set [3] amounted to 3.2. The Activity result in the data set with Cavia porcellus [6] was “Toxic”; in the data set listed under Cavia porcellus [5], 0.97 µM/g. Moreover, the ED80 with Cavia porcellus [4] worked out at 0.41 µM/g.

The values above are taken from ChEMBL document CHEMBL1165977, “Novel analogues of Istaroxime, a potent inhibitor of Na(+),K(+)-ATPase: Synthesis, structure-activity relationship and 3D-quantitative structure-activity relationship of derivatives at position 6 on the androstane scaffold” (Bioorg Med Chem, 2010).
